Test results taken from ChEMBL document CHEMBL2417490, “Synthesis and biological evaluation of pyrazolo[4,3-d]pyrimidine analogues” (Eur J Med Chem, 2013).
Values after ≈ are worked out from the molar mass of the structure shown.

Key:
[1] = target: Xanthine dehydrogenase/oxidase (Homo sapiens, UniProt P47989); experiment: Inhibition of xanthine oxidase (unknown origin) using xanthine as substrate assessed as uric acid formation preincubated for 5 mins followed by substrate addition measured every minute up to 8 mins by spectrophotometric analysis
[2] = Cytotoxicity against human 7221 cells assessed as inhibition of cell replication after 72 hrs by MTT assay; assay type: functional, cell-based
Summary of the method: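 7221 hepatoma cells, harvested in log phase with 0.05% trypsin/1 mM EDTA and grown at 37 °C in 5% CO₂, were plated, grown overnight and then exposed to a concentration series (final DMSO <0.1%). MTT was added for 4 h and absorbance read at 570 nm. IC₅₀ came from probit analysis.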

[3] = Cytotoxicity against human 7402 cells assessed as inhibition of cell replication after 72 hrs by MTT assay; assay type: functional, cell-based
Summary of the method: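 7402 hepatoma cells, harvested in log phase with 0.05% trypsin/1 mM EDTA and grown at 37 °C in 5% CO₂, were seeded at 1 × 10⁵ cells/mL, grown overnight and then exposed to a concentration series (final DMSO <0.1%). MTT was added for 4 h and absorbance read at 570 nm. IC₅₀ came from probit analysis.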

Xanthine dehydrogenase/oxidase, sequence (P47989 whole entry): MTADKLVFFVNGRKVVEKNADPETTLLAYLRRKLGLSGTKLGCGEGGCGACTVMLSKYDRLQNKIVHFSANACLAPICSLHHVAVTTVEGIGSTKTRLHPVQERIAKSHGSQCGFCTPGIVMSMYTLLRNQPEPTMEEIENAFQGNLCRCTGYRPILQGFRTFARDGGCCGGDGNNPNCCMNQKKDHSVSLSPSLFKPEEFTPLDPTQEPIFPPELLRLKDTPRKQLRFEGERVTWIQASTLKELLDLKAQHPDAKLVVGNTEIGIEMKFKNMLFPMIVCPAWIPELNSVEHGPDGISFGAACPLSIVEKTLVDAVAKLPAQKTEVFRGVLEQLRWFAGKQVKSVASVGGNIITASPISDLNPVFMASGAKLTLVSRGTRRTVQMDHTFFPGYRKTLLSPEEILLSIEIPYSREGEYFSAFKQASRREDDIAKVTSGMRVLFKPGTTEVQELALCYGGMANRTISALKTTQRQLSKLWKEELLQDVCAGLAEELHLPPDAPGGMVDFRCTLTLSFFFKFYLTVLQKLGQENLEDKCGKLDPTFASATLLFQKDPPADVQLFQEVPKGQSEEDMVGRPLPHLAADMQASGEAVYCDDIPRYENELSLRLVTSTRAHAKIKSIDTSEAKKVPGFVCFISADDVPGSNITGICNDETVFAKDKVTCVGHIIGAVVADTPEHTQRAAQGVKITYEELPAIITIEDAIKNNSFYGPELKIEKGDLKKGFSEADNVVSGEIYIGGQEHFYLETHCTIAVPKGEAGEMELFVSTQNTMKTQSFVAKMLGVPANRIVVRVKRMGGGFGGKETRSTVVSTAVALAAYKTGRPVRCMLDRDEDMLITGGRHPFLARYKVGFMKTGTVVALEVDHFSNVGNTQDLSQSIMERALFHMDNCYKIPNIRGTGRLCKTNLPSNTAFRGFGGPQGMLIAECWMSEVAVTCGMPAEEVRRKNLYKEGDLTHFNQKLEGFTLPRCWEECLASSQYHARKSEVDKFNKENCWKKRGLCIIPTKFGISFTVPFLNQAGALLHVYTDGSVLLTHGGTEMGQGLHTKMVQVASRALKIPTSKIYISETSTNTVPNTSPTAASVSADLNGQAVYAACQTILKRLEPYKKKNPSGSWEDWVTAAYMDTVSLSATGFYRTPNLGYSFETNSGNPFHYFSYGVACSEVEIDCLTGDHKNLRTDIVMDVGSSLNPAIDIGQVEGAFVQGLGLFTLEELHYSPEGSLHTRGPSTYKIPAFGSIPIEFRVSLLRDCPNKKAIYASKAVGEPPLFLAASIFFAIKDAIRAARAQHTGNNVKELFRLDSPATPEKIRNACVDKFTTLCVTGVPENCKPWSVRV

Row | IC50 ([1]; read-out: IC50 (converted)) [µM] | IC50 [1] | Compound | IC50 [2] [µg/mL] | IC50 [3] [µg/mL]
1 | 190 |  | O=C(O)Cn1ncc2c(Nc3ccc(NS(=O)(=O)c4ccc([N+](=O)[O-])cc4)cc3)ncnc21 | > 100 | > 100
2 | 144 |  | O=C(O)Cn1ncc2c(Nc3ccc(NS(=O)(=O)c4ccccc4)cc3)ncnc21 | > 100 | > 100
3 |  | Not Active | CCOC(=O)Cn1ncc2c(Cl)ncnc21 | > 100 | > 100
4 |  |  | CCOC(=O)Cn1ncc2c(Nc3ccc(N)cc3)ncnc21 | > 64 | > 64
5 | 102 |  | O=C(O)Cn1ncc2c(Nc3ccc(NC(=O)CCl)cc3)ncnc21 | > 100 | > 100
6 | 103 |  | CC(=O)Nc1ccc(Nc2ncnc3c2cnn3CC(=O)O)cc1 | > 64 | > 64
7 |  | Not Active | CCOC(=O)Cn1ncc2c(Nc3ccc(NS(=O)(=O)c4ccc(Br)cc4)cc3)ncnc21 | > 64 | > 64
8 | 81.9 |  | CCOC(=O)Cn1ncc2c(Nc3ccc(NC(=O)c4ccccc4)cc3)ncnc21 | > 100 | > 100
9 | > 199 |  | O=C(O)Cn1ncc2c(Nc3ccc(NS(=O)(=O)c4ccc(Br)cc4)cc3)ncnc21 | > 64 | > 64
10 | 104 |  | O=C(O)Cn1ncc2c(Nc3ccc(NC(=O)c4ccccc4)cc3)ncnc21 | > 100 | > 100
11 |  |  | CCOC(=O)Cn1ncc2c(Nc3ccc(NC(=O)CCl)cc3)ncnc21 | 3.51 (≈ 9.03 µM) | 7.27 (≈ 18.7 µM)
12 | 109 |  | CCOC(=O)Cn1ncc2c(Nc3ccc(NC(C)=O)cc3)ncnc21 | > 64 | > 64
13 | > 201 |  | CCOC(=O)Cn1ncc2c(Nc3ccc(NS(=O)(=O)c4ccc([N+](=O)[O-])cc4)cc3)ncnc21 | > 64 | > 64
14 | 172 |  | CCOC(=O)Cn1ncc2c(Nc3ccc(NS(=O)(=O)c4ccccc4)cc3)ncnc21 | > 100 | > 100
15 |  |  | C=CCNC1=C2C[C@@H](C)C[C@H](OC)[C@H](O)[C@@H](C)/C=C(\C)[C@H](OC(N)=O)[C@@H](OC)/C=C\C=C(/C)C(=O)NC(=CC1=O)C2=O (stereo in doubt) [TANESPIMYCIN] | 5.77 (≈ 9.85 µM) | 7.27 (≈ 12.4 µM)
